Results from different studies.
CDK7 with cyclin H: Cyclin-dependent kinase 7, with cyclin H (CDK7, Homo sapiens, UniProt P50613)
PDE4D: 3',5'-cyclic-AMP phosphodiesterase 4D (PDE4D, Homo sapiens, UniProt Q08499)
HTR1B: 5-hydroxytryptamine receptor 1B (HTR1B, Homo sapiens, UniProt P28222)
HMGCR: 3-hydroxy-3-methylglutaryl-coenzyme A reductase (HMGCR, Homo sapiens, UniProt P04035)
SYK: Tyrosine-protein kinase SYK (SYK, Homo sapiens, UniProt P43405)

| SMILES | target | test | conditions | inhibition [%] |
| --- | --- | --- | --- | --- |
| COc1cc([C@@H]2c3cc4c(cc3[C@H](O)[C@H]3COC(=O)[C@H]23)OCO4)cc(OC)c1OC | CDK7 with cyclin H | enzyme activity, inhibitor, ADP detection | 10 µM | 17.2 |
| C[C@H](C(=O)N[C@H]1COc2ccccc2[C@@H]1S(C)(=O)=O)c1ccc(F)cc1 | Phospholipase A2, major isoenzyme (PLA2G1B, Sus scrofa, UniProt P00592) | cell-free assay, inhibitor | 10 µM | -6 |
| O=C(/C=C/c1ccc(O)cc1)c1ccc(O)cc1O | PDE4D | enzyme activity, inhibitor, radiometric | 5 µM | -6.18 |
| Clc1ccc2c(C3CCN(CCc4c[nH]c5ccccc45)CC3)c[nH]c2c1 | HTR1B | ligand displacement, radioligand | 10 µM | 100 |
| COCc1c(-c2cc3cc(C)cc(OC)c3s2)c2c(N)ncnn2c1CN1CCNC(=O)C1 | HMGCR | enzyme activity, inhibitor | 10 µM | 1 |
| COc1cc(Nc2ncc(F)c(Nc3ccc4c(n3)NC(=O)C(C)(C)O4)n2)cc(OC)c1OC | Serine/threonine-protein kinase MAK (MAK, Homo sapiens, UniProt P20794) | binding, competition with immobilised ligand | 10 µM | 0 |
| C[C@@H]1CC[C@@]2(NC1)O[C@H]1C[C@H]3[C@@H]4CC=C5C[C@@H](O)CC[C@]5(C)[C@H]4CC[C@]3(C)[C@H]1[C@@H]2C | CDK7 with cyclin H | enzyme activity, inhibitor, ADP detection | 10 µM | 22.4 |
| CC(C)N1CCC[C@H]1CNC(=O)c1cn(C2CCCC2)c(=O)c2c1c1ccccc1n2C | Prostaglandin E2 receptor EP4 subtype (PTGER4, Homo sapiens, UniProt P35408) | ligand displacement, radioligand | 10 µM | 30 |
| C=C[C@H]1C[N@@]2CC[C@H]1C[C@@H]2[C@@H](O)c1ccnc2ccccc12 | CDK7 with cyclin H | enzyme activity, inhibitor, ADP detection | 10 µM | 12.9 |
| O=c1c(O)c(-c2ccc(O)c(O)c2)oc2cc(O)cc(O)c12 | PDE4D | enzyme activity, inhibitor, radiometric | 5 µM | 75.2 |
| Cn1cc(-c2cccc(N3CCc4c(sc5c4CC(C)(C)C5)C3=O)c2CO)cc(Nc2ccncn2)c1=O | Protein kinase C gamma type (PRKCG, Homo sapiens, UniProt P05129) | enzyme activity, inhibitor | 1 µM | -1 |
| C#Cc1n[nH]c2c(-c3cn(C(C)c4ccccn4)c(=O)[nH]c3=O)cc(F)cc12 (stereo not drawn) | SYK | enzyme activity, inhibitor | 1 µM | -7.5 |
| COc1c(-c2ccc3c(c2)OCO3)oc2c(ccc3occc32)c1=O | CDK7 with cyclin H | enzyme activity, inhibitor, ADP detection | 10 µM | 30.4 |
| COc1ccc(-c2coc3cc(O)ccc3c2=O)cc1 | PDE4D | enzyme activity, inhibitor, radiometric | 50 µM | 5.54 |
| O=C(Nc1cccnn1)N1CCN([C@@H]2CCOc3cc(C(F)(F)F)ccc32)CC1 | PDE4D | enzyme activity, inhibitor | 20 µM | 1 |
| COc1cc2c3c(c1OC)-c1cc4c(cc1CC3N(C)CC2)OCO4 (racemic) | HTR1B | ligand displacement, radioligand | 10 µM | 100 |
| COc1ccc(CC2NCCc3cc(OC)c(OC)cc32)cc1OC (stereo not drawn) | CDK7 with cyclin H | enzyme activity, inhibitor, ADP detection | 10 µM | 22.5 |
| C=CCc1ccc(O)c(-c2ccc(O)c(CC=C)c2)c1 | PDE4D | enzyme activity, inhibitor, radiometric | 50 µM | 25.6 |
| N=C(N)Nc1ccc(C(=O)Nc2ccc3c(c2)B(O)OC3)cc1 | Prothrombin (F2, Homo sapiens, UniProt P00734) | enzyme activity, inhibitor | 50 µM | 10.7 |
| COC(=O)c1cc(O)c(O)c(O)c1 | PDE4D | enzyme activity, inhibitor, radiometric | 50 µM | -5.1 |
| c1ccc(C(NCCNC(c2ccccc2)c2ccccc2)c2ccccc2)cc1 | HMGCR | enzyme activity, inhibitor | 10 µM | -2 |
| COc1cc(O)ccc1/C=C/C(=O)c1ccc(O)cc1 | PDE4D | enzyme activity, inhibitor, radiometric | 50 µM | 62.8 |
| COc1cc2c(cc1OC)[C@@]13CCN4CC5=CCO[C@H]6CC(=O)N2[C@H]1[C@H]6[C@H]5C[C@H]43 | CDK7 with cyclin H | enzyme activity, inhibitor, ADP detection | 10 µM | 28.4 |
| O=C(O)CCCCCCCC(=O)O | PDE4D | enzyme activity, inhibitor, radiometric | 50 µM | 47.1 |
| COc1cc2c(c(OC)c1OC)-c1ccc(OC)c(=O)cc1[C@@H](NC(C)=O)CC2 | CDK7 with cyclin H | enzyme activity, inhibitor, ADP detection | 10 µM | -0.4 |
| CC(C)=CCc1cc(-c2coc3cc(O)cc(O)c3c2=O)cc(O)c1O | PDE4D | enzyme activity, inhibitor, radiometric | 5 µM | 84.6 |
| C#Cc1n[nH]c2c(-c3cn([C@@H](C)c4ccccc4)c(=O)[nH]c3=O)cc(F)cc12 | SYK | enzyme activity, inhibitor | 0.1 µM | 1.6 |
